The nature of assay [1]: Inhibition of bovine brain tubulin polymerization incubated for 15 mins prior to GTP addition measured after 20 mins by spectrophotometry. The arrangement: species or system Bos taurus.
The subject of another assay is PC-3. Nature of the assay: Cytotoxicity against human PC3 cells after 48 hrs by sulforhodamine B assay. The assay is classed as functional, cell-based. The note with it: PC-3, 48 h.
The species named for assay [2] is Bos taurus. As to the kind of experiment: Displacement of [3H]colchicine from bovine brain tubulin at 5 uM after 10 mins by scintillation counting analysis relative to control. Background: Displacement assays read how much labelled ligand stays bound in the presence of the test substance.
The subject of a further assay is MCF7. As to the kind of experiment: Cytotoxicity against human MCF7 cells after 96 hrs by sulforhodamine B assay. The assay is classed as functional, cell-based. The note with it: MCF7, 96 h. An outline of the steps:
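Human MCF-7 breast cancer cells incubated with compounds for 96 h at 37 °C.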

For a further assay, the system named is HT-29. Nature of the assay: Cytotoxicity against human HT-29 cells after 48 hrs by sulforhodamine B assay. The assay is classed as functional, cell-based. The note with it: HT-29, 48 h. An outline of the steps:
(§1)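 Human 786 (kidney), HT-29 (colon) and PC-3 (prostate) cancer cells exposed to compounds for 48 h at 37 °C.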

The nature of assay [3]: Cytotoxicity against human 786 cells after 48 hrs by sulforhodamine B assay. The assay is classed as functional, cell-based. An outline of the steps:
as §1

For assay [4], the species on record is Bos taurus. Nature of the assay: Displacement of [3H]colchicine from bovine brain tubulin at 1 uM after 10 mins by scintillation counting analysis relative to control.
Another assay has as its target Tubulin. Nature of the assay: Inhibition of tubulin (unknown origin) polymerization after 20 mins. The assay is classed as protein-complex assay, Homo sapiens.

Results on nine compounds are retold here after ChEMBL document CHEMBL2406959, “Synthesis and evaluation of diaryl sulfides and diaryl selenide compounds for antitubulin and cytotoxic activity” (Bioorg Med Chem Lett, 2013).

The term IC50 denotes the concentration that gives 50% inhibition. A low value points to higher potency. By inhibition is commonly meant the percentage by which the read-out fell short of the control. High values mean strong suppression, low ones little suppression.

As to `COc1cc(SSc2cc(OC)c(OC)c(OC)c2)cc(OC)c1OC`, the IC50 in assay [1] is 5400 nM; in the assay with PC-3 it was 6750 nM; in the assay with MCF7 it was over 10000 nM; with HT-29, 76500 nM; in assay [3] it was 112000 nM. The same compound returned an inhibition in the assay listed under Bos taurus [2] of 9%.
As to `COc1ccc(Sc2cc(OC)c(OC)c(OC)c2)cc1N`, the IC50 in assay [1] is 740 nM; in the assay on PC-3, 530 nM; in the assay on MCF7, 8 nM; in the assay on HT-29, 1310 nM; in assay [3], 1240 nM. The inhibition in the assay listed under Bos taurus [2] stood at 95%; in the assay filed under Bos taurus [4] it was 74%.
Consider `COc1ccc(/C=C\c2cc(OC)c(OC)c(OC)c2)cc1O` [COMBRETASTATIN A4], for which the concentration for half-maximal inhibition (IC50) is 1000 nM in the assay on PC-3, 6 nM in the assay on MCF7 and 5000 nM in assay [3].
`COc1ccc([Se]c2ccc(OC)cc2)cc1`: the IC50 is over 20000 nM in assay [1], 8800 nM in the assay with PC-3, over 10000 nM in the assay on MCF7 and 210000 nM with HT-29.
As for `COc1ccc(Sc2cc(OC)c(OC)c(OC)c2)cc1[N+](=O)[O-]`, the IC50 was 2800 nM in assay [1]; 200 nM in the assay with PC-3; 1000 nM with MCF7; 630 nM in the assay with HT-29; 1710 nM in assay [3]. The same compound yielded an inhibition in the assay listed under Bos taurus [2] of 58%.
Turning to `COc1ccc(/C=C\c2cc(OC)c(OC)c(OC)c2)cc1[N+](=O)[O-]`, the IC50 on Tubulin was 1800 nM.
Consider `COc1cccc2c1C(=O)c1c(O)c3c(c(O)c1C2=O)C[C@@](O)(C(=O)CO)C[C@@H]3O[C@H]1C[C@H](N)[C@H](O)[C@H](C)O1` [DOXORUBICIN], for which the IC50 was 440 nM with HT-29 and 330 nM in assay [3].
On to `COc1ccc([Se][Se]c2ccc(OC)cc2)cc1`, for which the IC50 in assay [1] is 1700 nM; in the assay on PC-3 it was 1990 nM; in the assay with MCF7, over 10000 nM; with HT-29 it was 59500 nM; in assay [3], 20700 nM. The compound further gave an inhibition in the assay filed under Bos taurus [2] of 34%.
For the compound `COc1ccc([Se]c2cc(OC)c(OC)c(OC)c2)cc1`, the IC50 turned out to be 620 nM in assay [1]; 80 nM in the assay on PC-3; 10 nM in the assay on MCF7; 280 nM with HT-29; 680 nM in assay [3]. The results for the inhibition in the assay filed under Bos taurus [2] and in the assay filed under Bos taurus [4] were 94% and 74%, respectively.
